Measurements from ChEMBL document CHEMBL1124640, “Synthesis and biological evaluation of certain C-4 substituted pyrazolo[3,4-b]pyridine nucleosides” (1989).
Active and inactive are the calls of the source. The rule behind the calls is not given here.

Assays:
Semliki Forest virus = assay: Antiviral activity against semliki forest virus in Vero cells.; format: functional, organism-based
Visna-maedi virus = assay: Antiviral activity against Visna virus in SCP cells.; format: functional, organism-based
Human adenovirus 2 = assay: Antiviral activity against adeno 2 virus in HeLa cells.; format: functional, organism-based
Human alphaherpesvirus 2 = assay: Antiviral activity against herpes 2 virus in Vero cells.; format: functional, organism-based; settings: herpes simplex virus type2
HeLa [1] = assay: Antiviral activity against rhino 1-A virus in HeLa cells; IA= Inactive; format: functional, cell-based; settings: Homo sapiens
Lymphoblastoid cell = assay: Ability to inhibit de novo purine nucleotide biosynthesis at a concentration of 100 uM; format: functional; settings: Homo sapiens
Method in brief: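 De novo purine nucleotide synthesis was measured as [14C]formate incorporation in cultured human lymphoblast cells, with compound at 100 μM. Results are given as percent inhibition.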

Vero [2] = assay: Antiviral activity against Para Flu 3 virus in Vero cells; IA= Inactive; format: functional, cell-based; settings: Chlorocebus sabaeus
[3] = Cytotoxicity against human B-lymphoblastic cell line WI-L2; format: functional; settings: WIL2, read-out: ID50 (the source's name)
L1210 = assay: Cytotoxicity against murine leukemic cell line L1210; format: functional; settings: Mus musculus, read-out: ID50 (the source's name)
HeLa [4] = assay: Antiviral activity against rhino 1-A virus in HeLa cells; format: functional, Homo sapiens
Vero [5] = assay: Antiviral activity against semliki forest virus in Vero cells; format: functional, cell-based; settings: Chlorocebus sabaeus

| SMILES | Activity (Semliki Forest virus) | Activity (Visna-maedi virus) | Activity (Human adenovirus 2) | Activity (Human alphaherpesvirus 2) | Activity (HeLa [1]) | inhibition at 100 µM (Lymphoblastoid cell) | Activity (Vero [2]) | IC50 [3] | IC50 (L1210) | Virus rating (HeLa [4]) | Activity (Vero [5]) |
| --- | --- | --- | --- | --- | --- | --- | --- | --- | --- | --- | --- |
| COc1ccnc2c1cnn2C1O[C@H](CO)[C@@H](O)[C@@H]1O (stereo partly specified) | inactive | inactive | inactive | inactive | – | – | – | – | – | – | – |
| OC[C@H]1OC(n2ncc3cccnc32)[C@@H](O)[C@@H]1O (stereo partly specified) | inactive | inactive | inactive | inactive | – | – | – | – | – | – | – |
| [N-]=[N+]=Nc1ccnc2c1cnn2C1O[C@H](CO)[C@@H](O)[C@H]1O (stereo partly specified) | inactive | inactive | inactive | inactive | inactive | 46% | inactive | – | – | – | – |
| OC[C@H]1OC(n2ncc3c(Cl)ccnc32)[C@H](O)[C@@H]1O (stereo partly specified) | inactive | inactive | inactive | inactive | inactive | 94% | inactive | 18 µM | 20 µM | – | – |
| O=C1CC=Nc2c1cnn2C1O[C@H](CO)[C@@H](O)[C@H]1O (stereo partly specified) | – | – | – | – | – | 80% | – | 20 µM | > 100 µM | 0.6 | – |
| Nc1ccnc2c1cnn2C1O[C@H](CO)[C@@H](O)[C@H]1O (stereo partly specified) | – | inactive | inactive | inactive | inactive | 36% | inactive | – | – | – | inactive |
| OC[C@H]1O[C@@H](n2ncc3cccnc32)C[C@@H]1O | inactive | inactive | inactive | inactive | – | – | – | – | – | – | – |
| COc1ccnc2c1cnn2[C@H]1C[C@H](O)[C@@H](CO)O1 | inactive | inactive | inactive | inactive | – | – | – | – | – | – | – |
| Nc1ccnc2c1cnn2[C@H]1C[C@H](O)[C@@H](CO)O1 | inactive | inactive | inactive | inactive | – | – | – | – | – | – | – |
| OC[C@H]1OC(n2ncc3c(O)ccnc32)[C@@H](O)[C@@H]1O (stereo partly specified) | inactive | inactive | inactive | inactive | – | – | – | – | – | – | – |
| OC[C@H]1OC(n2ncc3c(Cl)ccnc32)[C@@H](O)[C@@H]1O (stereo partly specified) | inactive | inactive | inactive | inactive | – | – | – | – | – | – | – |
| O=C1CC=Nc2c1cnn2[C@H]1C[C@H](O)[C@@H](CO)O1 | inactive | inactive | inactive | inactive | – | – | – | – | – | – | – |
| OC[C@H]1OC(n2ncc3cccnc32)[C@H](O)[C@@H]1O (stereo partly specified) | inactive | inactive | inactive | inactive | – | – | – | – | – | – | – |
| COc1ccnc2c1cnn2C1O[C@H](CO)[C@@H](O)[C@H]1O (stereo partly specified) | inactive | inactive | inactive | inactive | – | – | – | – | – | – | – |
| Nc1ccnc2c1cnn2C1O[C@H](CO)[C@@H](O)[C@@H]1O (stereo partly specified) | inactive | inactive | inactive | inactive | inactive | – | inactive | – | – | – | – |
| OC[C@H]1O[C@@H](n2ncc3c(Cl)ccnc32)C[C@@H]1O | inactive | inactive | inactive | inactive | – | – | – | – | – | – | – |
| OC[C@H]1OC(n2ncc3c(OCc4ccccc4)ccnc32)[C@H](O)[C@@H]1O (stereo partly specified) | inactive | inactive | inactive | inactive | – | – | – | – | – | – | – |
